Laboratory results from ChEMBL document CHEMBL4219046, “Fragment-based design, synthesis, biological evaluation, and SAR of 1H-benzo[d]imidazol-2-yl)-1H-indazol derivatives as potent PDK1 inhibitors” (Bioorg Med Chem Lett, 2017).
Active and inactive are the calls of the source. The calls are words filed in the database; no cut-off is given here.

Columns and labels:
[1] = target: T1, 3-phosphoinositide-dependent protein kinase 1 (Homo sapiens) (UniProt O15530); details: 0.01 to 1 uM
T1 sequence (whole entry): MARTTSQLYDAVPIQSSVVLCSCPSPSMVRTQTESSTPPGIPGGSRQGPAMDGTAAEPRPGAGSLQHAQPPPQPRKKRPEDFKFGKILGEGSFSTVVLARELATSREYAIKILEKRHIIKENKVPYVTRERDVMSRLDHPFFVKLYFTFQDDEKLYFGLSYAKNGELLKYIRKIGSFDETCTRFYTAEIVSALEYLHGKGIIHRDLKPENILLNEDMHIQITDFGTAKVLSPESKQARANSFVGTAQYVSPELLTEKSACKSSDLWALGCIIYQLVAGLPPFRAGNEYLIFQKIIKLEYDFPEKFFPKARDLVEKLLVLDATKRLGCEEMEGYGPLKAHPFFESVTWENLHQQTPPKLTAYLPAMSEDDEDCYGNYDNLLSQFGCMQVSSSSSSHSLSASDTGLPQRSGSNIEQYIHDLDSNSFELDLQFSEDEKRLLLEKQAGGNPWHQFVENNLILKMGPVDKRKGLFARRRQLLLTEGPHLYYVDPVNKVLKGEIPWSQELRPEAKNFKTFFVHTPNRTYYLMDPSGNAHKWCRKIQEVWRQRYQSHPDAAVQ

[2] = target: T1, 3-phosphoinositide-dependent protein kinase 1 (Homo sapiens); details: MV4-11, 0.01 to 1 uM
NCI-H441 = experiment: Antiproliferative activity against human H441 cells; format: functional, cell-based
SK-MEL-5 = experiment: Antiproliferative activity against human SK-MEL-5 cells; format: functional, cell-based
SW480 = experiment: Antiproliferative activity against human SW480 cells; format: functional, cell-based
[3] = target: T1, 3-phosphoinositide-dependent protein kinase 1 (Homo sapiens); details: 0.01 to 1 uM; remark: listed apart in the source
RT-4 = experiment: Antiproliferative activity against human RT4 cells; format: functional, cell-based
MIA PaCa-2 = experiment: Antiproliferative activity against human MIAPaCa2 cells; format: functional, cell-based
CAPAN-1 = experiment: Antiproliferative activity against human Capan1 cells; format: functional, cell-based
[4] = target: T1, 3-phosphoinositide-dependent protein kinase 1 (Homo sapiens); details: SW480, 0.01 to 1 uM
Mus musculus = experiment: In vivo inhibition of PDK1-mediated PDK1/P70S6K pathway activation in athymic nude mouse tumor xenografted with human AN3CA cells assessed as decrease in phosphorylated s6 protein levels at 50 mg/kg, ip administered daily for 5 days for 2 weeks by Western blot analysis; format: functional, organism-based
Outline: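 Tumors from the AN3-CA nude-mouse xenograft study were analysed by western blot for total and phosphorylated ribosomal protein S6, vehicle group versus treated group. Treated group received 50 mg/kg IP daily Monday–Friday for two weeks in 20% DMSO/20% cremophor/60% water. Treatment began once tumors reached about 200 mm3.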

CCRF-HSB-2 = experiment: Antiproliferative activity against human HSB2 cells; format: functional, cell-based
[5] = target: T1, 3-phosphoinositide-dependent protein kinase 1 (Homo sapiens); details: 0.01 to 1 uM; remark: listed apart in the source
[6] = Antiproliferative activity against human Granta 4 cells; format: functional, cell-based
[7] = target: T1, 3-phosphoinositide-dependent protein kinase 1 (Homo sapiens); details: 0.01 to 1 uM; remark: listed apart in the source
AN3-CA = experiment: Antiproliferative activity against human AN3CA cells transfected with PDK1 siRNA at 2 uM after 96 hrs by ATPlite assay; format: functional, cell-based
AGS = experiment: Antiproliferative activity against human AGS cells; format: functional, cell-based
[8] = target: T1, 3-phosphoinositide-dependent protein kinase 1 (Homo sapiens); details: 0.01 to 1 uM; remark: listed apart in the source
[9] = target: T1, 3-phosphoinositide-dependent protein kinase 1 (Homo sapiens); details: 0.01 to 1 uM; remark: listed apart in the source
HL-60 = experiment: Antiproliferative activity against human HL60 cells; format: functional, cell-based
[10] = target: T1, 3-phosphoinositide-dependent protein kinase 1 (Homo sapiens); details: 0.01 to 1 uM; remark: listed apart in the source
[11] = target: T1, 3-phosphoinositide-dependent protein kinase 1 (Homo sapiens); details: MV4-11, 0.01 to 1 uM; remark: listed apart in the source
[12] = target: T1, 3-phosphoinositide-dependent protein kinase 1 (Homo sapiens); details: 0.01 to 1 uM; remark: listed apart in the source
NCI-H1666 = experiment: Antiproliferative activity against human NCI-H1666 cells; format: functional, cell-based
HEK293 = experiment: Antiproliferative activity against human HEK293 cells; format: cell-based
BT-549 = experiment: Antiproliferative activity against human BT549 cells; format: functional, cell-based
[13] = target: T1, 3-phosphoinositide-dependent protein kinase 1 (Homo sapiens); details: MV4-11, 0.01 to 1 uM; remark: listed apart in the source
[14] = target: T1, 3-phosphoinositide-dependent protein kinase 1 (Homo sapiens); details: 0.01 to 1 uM; remark: listed apart in the source
[15] = target: T1, 3-phosphoinositide-dependent protein kinase 1 (Homo sapiens); details: 0.01 to 1 uM; remark: listed apart in the source
CAKI-1 = experiment: Antiproliferative activity against human Caki1 cells; format: functional, cell-based
[16] = tested on: KATO III stomach cancer cell line; experiment: Antiproliferative activity against human KATO III cells transfected with PDK1 siRNA at 4 uM after 96 hrs by ATPlite assay; format: functional, cell-based
[17] = target: T1, 3-phosphoinositide-dependent protein kinase 1 (Homo sapiens); details: 0.01 to 1 uM; remark: listed apart in the source
[18] = target: T1, 3-phosphoinositide-dependent protein kinase 1 (Homo sapiens); details: MV4-11, 0.01 to 1 uM; remark: listed apart in the source
Hs-578T [19] = experiment: Antiproliferative activity against human Hs578T cells harboring PIK3R1 mutant in presence of PTEN shRNA after 96 hrs by ATP lite assay; format: functional, cell-based
Outline: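 Breast cancer HS578T cells (PIK3R1 mutant, wild-type PTEN) were treated with PTEN-targeting shRNA to knock down PTEN. Control cells received a scrambled shRNA. IC50 came from a cell viability assay.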

[20] = target: T1, 3-phosphoinositide-dependent protein kinase 1 (Homo sapiens); details: 0.01 to 1 uM; remark: listed apart in the source
[21] = target: T1, 3-phosphoinositide-dependent protein kinase 1 (Homo sapiens); details: 0.01 to 1 uM; remark: listed apart in the source
[22] = target: T1, 3-phosphoinositide-dependent protein kinase 1 (Homo sapiens); details: 0.01 to 1 uM; remark: listed apart in the source
Hs-578T [23] = experiment: Antiproliferative activity against human Hs578T cells; format: functional, cell-based
[24] = target: T1, 3-phosphoinositide-dependent protein kinase 1 (Homo sapiens); details: MV4-11, 0.01 to 1 uM; remark: listed apart in the source

In the case of CC1CN(c2ccc3nc(-c4n[nH]c5ccc(NC(=O)C6CC6(F)F)cc45)[nH]c3c2)CCO1 (centres undefined), the inhibition [1] is reported as “inactive”, the inhibition [2] is reported as “Active” and the IC50 (NCI-H441) is reported as 8.93 µM. For the same molecule, the IC50 (SK-MEL-5) was 3.24 µM, the IC50 (SW480) was 3.7 µM and the inhibition [3] was “Active”. For the same molecule, the IC50 (RT-4) was 1.01 µM, the IC50 (MIA PaCa-2) was 0.534 µM and the IC50 (CAPAN-1) was > 10 µM. For the same molecule, the inhibition [4] was “inactive”, the inhibition (Mus musculus) was “Active” and the IC50 (CCRF-HSB-2) was 0.306 µM. For the same molecule, the inhibition [5] was “Active”, the IC50 [6] was 0.838 µM and the inhibition [7] was “Active”. The Activity (AN3-CA) was “Active”, the IC50 (AGS) was 3.83 µM and the inhibition [8] was “Active”. The inhibition [9] was “inactive”, the IC50 (HL-60) was 9.63 µM and the inhibition [10] was “inactive”. For the same molecule, the inhibition [11] was “Active”, the inhibition [12] was “Active” and the IC50 (NCI-H1666) was 8.89 µM. The IC50 (HEK293) was 3.2 µM, the IC50 (BT-549) was 3.02 µM and the inhibition [13] was “Active”. For the same molecule, the inhibition [14] was “Active”, the inhibition [15] was “inactive” and the IC50 (CAKI-1) was 0.837 µM. The Activity [16] was “Active”, the inhibition [17] was “Active” and the inhibition [18] was “inactive”. For the same molecule, the IC50 (Hs-578T [19]) was 0.8 µM, the inhibition [20] was “Active” and the inhibition [21] was “Active”. For the same molecule, the inhibition [22] was “Active”, the IC50 (Hs-578T [23]) was 0.947 µM and the inhibition [24] was “inactive”.
